The test system of one test is SR. The test can be described thus: Growth inhibition of human SR cells after 48 hrs by sulforhodamine B assay. Type of test: functional. Put shortly:
(§1)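 NCI five-dose assay using 10-fold serial dilutions from 10^-8 to 10^-4 M, compound in DMSO. Cells exposed 48 h at 37 °C, 5% CO2, 100% humidity. Protein measured by sulforhodamine B staining at 515 nm, with time-zero, control and treated readings. GI50 is the concentration where [(Ti−Tz)/(C−Tz)]×100 = 50. It is reported as greater or less than the range bounds when not reached.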
In general terms: The SRB assay estimates cell density from bound dye.

The test system of another test is A549. Nature of the test: Growth inhibition of human A549 cells after 48 hrs by sulforhodamine B assay. The class given is functional. The following applies: A549, 48 h. Put shortly:
as §1

Another test relates to NCI-H322M. Nature of the test: Growth inhibition of human NCI-H322M cells after 48 hrs by sulforhodamine B assay. Type of test: functional. Put shortly: as §1
A further test relates to NCI-H23. The test can be described thus: Growth inhibition of human NCI-H23 cells after 48 hrs by sulforhodamine B assay. Type of test: functional. The following applies: NCI-H23, 48 h. Put shortly: as §1
Test [1] has as its system HCT-116. Nature of the test: Growth inhibition of human HCT116 cells after 48 hrs by sulforhodamine B assay. The class given is functional. The following applies: HCT-116, 48 h. Put shortly:
as §1

The subject of a further test is SF-539. Nature of the test: Growth inhibition of human SF539 cells after 48 hrs by sulforhodamine B assay. Type of test: functional. Particulars: SF-539, 48 h. Put shortly: as §1
A further test has as its system SNB-75. The test can be described thus: Growth inhibition of human SNB75 cells after 48 hrs by sulforhodamine B assay. Type of test: functional. Particulars: SNB-75, 48 h. Put shortly: as §1
The subject of the next test is SF-295. The test can be described thus: Growth inhibition of human SF295 cells after 48 hrs by sulforhodamine B assay. Type of test: functional. The following applies: SF-295, 48 h. Put shortly: as §1
For a further test, the system named is LOX IMVI. The test can be described thus: Growth inhibition of human LOXIMVI cells after 48 hrs by sulforhodamine B assay. The class given is functional. Put shortly:
as §1

The subject of the next test is Malme-3M. Nature of the test: Growth inhibition of human MALME-3M cells after 48 hrs by sulforhodamine B assay. Type of test: functional. Put shortly:
as §1

For a further test, the system named is OVCAR-4. Nature of the test: Growth inhibition of human OVCAR4 cells after 48 hrs by sulforhodamine B assay. Type of test: functional. Particulars: OVCAR-4, 48 h. Put shortly: as §1
The subject of a further test is OVCAR-8. The test can be described thus: Growth inhibition of human OVCAR8 cells after 48 hrs by sulforhodamine B assay. The class given is functional. The following applies: OVCAR-8, 48 h. Put shortly:
as §1

For another test, the system named is NCI/ADR-RES. The test can be described thus: Growth inhibition of human NCI/ADR-RES cells after 48 hrs by sulforhodamine B assay. Type of test: functional. Put shortly: as §1
For the next test, the system named is OVCAR-3. Nature of the test: Growth inhibition of human OVCAR3 cells after 48 hrs by sulforhodamine B assay. Type of test: functional. The following applies: OVCAR-3, 48 h. Put shortly: as §1
The next test deals with SK-OV-3. The test can be described thus: Growth inhibition of human SKOV3 cells after 48 hrs by sulforhodamine B assay. Type of test: functional. The following applies: SK-OV-3, 48 h. Put shortly:
as §1

The test system of a further test is RXF 393. The test can be described thus: Growth inhibition of human RXF393 cells after 48 hrs by sulforhodamine B assay. The class given is functional. The following applies: RXF 393, 48 h. Put shortly:
as §1

The next test has as its system 786-0. Nature of the test: Growth inhibition of human 786-0 cells after 48 hrs by sulforhodamine B assay. Type of test: functional. Particulars: 786-0, 48 h. Put shortly: as §1
The subject of the next test is UO-31. Nature of the test: Growth inhibition of human UO31 cells after 48 hrs by sulforhodamine B assay. Type of test: functional. Particulars: UO-31, 48 h. Put shortly: as §1
Test [2] has as its system DU-145. The test can be described thus: Growth inhibition of human DU145 cells after 48 hrs by sulforhodamine B assay. The class given is functional. Particulars: DU-145, 48 h. Put shortly:
as §1

Test [3] is described as follows: Growth inhibition of human Hs 578T cells after 48 hrs by sulforhodamine B assay. The class given is functional. Put shortly: as §1
In another test the test system is MDA-MB-231. The test can be described thus: Growth inhibition of human MDA-MB-231 cells after 48 hrs by sulforhodamine B assay. Particulars: MDA-MB-231, 48 h. The class given is functional. Put shortly: as §1
The next test deals with TK-10. The test can be described thus: Anticancer activity against human TK10 cells assessed as cell growth at 10^-5 M after 48 hrs by sulforhodamine B assay relative to control. The following applies: TK-10, 48 h.
Test [4] relates to HCT-116. The test can be described thus: Anticancer activity against human HCT116 cells assessed as cell growth at 10^-5 M after 48 hrs by sulforhodamine B assay relative to control. The following applies: HCT-116, 48 h.
A further test deals with NCI-H522. The test can be described thus: Anticancer activity against human NCI-H522 cells assessed as cell growth at 10^-5 M after 48 hrs by sulforhodamine B assay relative to control. Particulars: NCI-H522, 48 h.
For another test, the system named is ACHN. Nature of the test: Anticancer activity against human ACHN cells assessed as cell growth at 10^-5 M after 48 hrs by sulforhodamine B assay relative to control.
Test [5] relates to DU-145. Nature of the test: Anticancer activity against human DU145 cells assessed as cell growth at 10^-5 M after 48 hrs by sulforhodamine B assay relative to control. Particulars: DU-145, 48 h.
The test system of the next test is MDA-MB-435. Nature of the test: Anticancer activity against human MDA-MB-435 cells assessed as cell growth at 10^-5 M after 48 hrs by sulforhodamine B assay relative to control. Particulars: MDA-MB-435, 48 h.
The subject of another test is UACC-62. Nature of the test: Anticancer activity against human UACC62 cells assessed as cell growth at 10^-5 M after 48 hrs by sulforhodamine B assay relative to control. Particulars: UACC-62, 48 h.
In a further test the test system is HOP-92. The test can be described thus: Anticancer activity against human HOP92 cells assessed as cell growth at 10^-5 M after 48 hrs by sulforhodamine B assay relative to control. Particulars: HOP-92, 48 h.
In the next test the test system is MOLT-4. Nature of the test: Anticancer activity against human MOLT4 cells assessed as cell growth at 10^-5 M after 48 hrs by sulforhodamine B assay relative to control. Particulars: MOLT-4, 48 h.
The test system of a further test is CAKI-1. Nature of the test: Anticancer activity against human Caki1 cells assessed as cell growth at 10^-5 M after 48 hrs by sulforhodamine B assay relative to control. The following applies: CAKI-1, 48 h.
The mark [6] stands for this setting: read-out: pLC50 (the source's name) (converted).

Each structure is given as a SMILES string.

On to `O=C(NC(=S)Nc1cc(-c2ccc(Br)cc2)n[nH]1)c1ccccc1`, for which the GI50 (commonly the concentration giving 50% growth inhibition) in the test with SR is 11.7 µM; in the test on A549, 2.34 µM; with NCI-H322M, 4.47 µM; in the test on NCI-H23 it was 9.33 µM; in the test with HCT-116 [1], 1.78 µM; in the test on SF-539, 3.39 µM. Moreover, the concentration for 50% growth inhibition (GI50) in the test on SNB-75 was 6.17 µM; with SF-295 it was 9.77 µM; in the test on LOX IMVI, 5.5 µM; in the test on Malme-3M, 6.61 µM; with OVCAR-4, 4.27 µM; with OVCAR-8 it was 4.68 µM. Also, the GI50 in the test with NCI/ADR-RES was 4.9 µM; in the test with OVCAR-3, 5.01 µM; in the test with SK-OV-3 it was 7.24 µM; with RXF 393, 3.16 µM; in the test with 786-0, 3.24 µM; in the test with UO-31, 4.07 µM. Also, the GI50 in the test with DU-145 [2] is 9.33 µM; in [3], 2.75 µM; in the test on MDA-MB-231, 3.8 µM. Further, the CC50 is more than 100 µM in the test with SR (setting [6]); 79.4 µM with A549 (setting [6]); more than 100 µM in the test on NCI-H322M (setting [6]); more than 100 µM with NCI-H23 (read-out: pLC50 (converted)); 24.5 µM in the test on HCT-116 [1] (setting [6]); more than 100 µM in the test on SF-539 (setting [6]). For the same compound, the CC50 was 89.1 µM in the test on SNB-75 (setting [6]); more than 100 µM in the test with SF-295 (setting [6]); more than 100 µM in the test on LOX IMVI (setting [6]); more than 100 µM in the test on Malme-3M (setting [6]); more than 100 µM with OVCAR-4 (setting [6]); 69.2 µM in the test with OVCAR-8 (setting [6]). Further, the CC50 with NCI/ADR-RES (setting [6]) was more than 100 µM; in the test on OVCAR-3 (setting [6]), 70.8 µM; with SK-OV-3 (setting [6]), 52.5 µM; with RXF 393 (setting [6]), 47.9 µM; in the test on 786-0 (setting [6]) it was 47.9 µM; with UO-31 (setting [6]), 85.1 µM. The CC50 (in the test on DU-145 [2] (setting [6]); in test [3] (setting [6]); in the test on MDA-MB-231 (setting [6])) was more than 100 µM each time. Besides, the TGI with SR (read-out: pTGI (converted)) is 40.7 µM; with A549 (read-out: pTGI (converted)), 14.1 µM; with NCI-H322M (read-out: pTGI (converted)), 44.7 µM; in the test on NCI-H23 (read-out: pTGI (converted)), 50.1 µM; in the test on HCT-116 [1] (read-out: pTGI (converted)), 4.79 µM; in the test with SF-539 (read-out: pTGI) it was more than 100 µM. Besides, the TGI with SNB-75 (read-out: pTGI (converted)) was 26.9 µM; in the test with SF-295 (read-out: pTGI (converted)), 36.3 µM; with LOX IMVI (read-out: pTGI), more than 100 µM; with Malme-3M (read-out: pTGI (converted)), 91.2 µM; in the test on OVCAR-4 (read-out: pTGI (converted)), 24 µM; with OVCAR-8 (read-out: pTGI (converted)), 20.9 µM. For the same compound, the TGI in the test on NCI/ADR-RES (read-out: pTGI (converted)) is 63.1 µM; in the test with OVCAR-3 (read-out: pTGI (converted)), 20.4 µM; in the test with SK-OV-3 (read-out: pTGI (converted)) it was 21.9 µM; in the test with RXF 393 (read-out: pTGI (converted)) it was 15.1 µM; in the test on 786-0 (read-out: pTGI (converted)), 11.7 µM; with UO-31 (read-out: pTGI (converted)) it was 21.4 µM. The TGI in the test with DU-145 [2] (read-out: pTGI) is more than 100 µM; in test [3] (read-out: pTGI (converted)), 33.9 µM; in the test with MDA-MB-231 (read-out: pTGI (converted)), 22.4 µM. The growth, % of control at 10 µM was -19.9% with TK-10, 1% with HCT-116 [4] and 8.9% with NCI-H522.
Turning to `Cc1cs/c(=N\C(=O)c2cnn(C)c2)n1-c1ccc(Cl)cc1`, the growth, % of control at 10 µM is -11.8% in the test with ACHN and 0.3% in the test on DU-145 [5].
As to `Cc1cs/c(=N\C(=O)c2cnn(C)c2)n1-c1ccccc1`, the values for the growth, % of control at 10 µM with ACHN and with DU-145 [5] were -15.7% and 1.6%, respectively.
As to `Cc1cc(NC(=S)NC(=O)c2ccccc2)n(-c2ccccc2)n1`, the growth, % of control at 10 µM in the test on MDA-MB-435 amounted to 22.6%.
In the case of `Cn1cc(C(=O)NC(=S)Nc2ccc(Cl)cc2)cn1`, in the test on NCI-H522, the growth, % of control at 10 µM came to 47.2%.
With `Cc1ccc(NC(=S)NC(=O)c2cnn(C)c2)cc1`, in the test on NCI-H522, the growth, % of control at 10 µM was determined as 62.5%.
Regarding `Cn1cc(C(=O)NC(=S)Nc2ccc(Cl)cc2Cl)cn1`, the growth, % of control at 10 µM with UACC-62 was determined as 79.7%.
For the compound `COc1ccc(NC(=S)NC(=O)c2cnn(C)c2)cc1`, the growth, % of control at 10 µM in the test with HOP-92 worked out at 68.7%.
As for `Cc1cccc(C)c1NC(=S)NC(=O)c1cnn(C)c1`, the growth, % of control at 10 µM in the test on MOLT-4 turned out to be 40.5%.
As to `Cn1cc(C(=O)NC(=S)Nc2c(Cl)cccc2Cl)cn1`, the growth, % of control at 10 µM in the test with CAKI-1 came to 69.7%.

These data come from ChEMBL document CHEMBL1811815, “Synthesis of new pyrazole derivatives and their anticancer evaluation” (2010).
